According to ChEMBL document CHEMBL1130314, “Examination of the role of the acidic hydrogen in imparting selectivity of 7-(aminosulfonyl)-1,2,3,4-tetrahydroisoquinoline (SK&F 29661) toward inhibition of phenylethanolamine N-methyltransferase vs the alpha 2-adrenoceptor” (J Med Chem, 1997):

What was measured:
[1] = molecular target: T1, Adrenergic receptor alpha-2 (Rattus norvegicus, UniProt P22086+P19328+P22909); test: Ability to inhibit binding of [3H]clonidine at the Alpha-2 adrenergic receptor; assay type: protein assay
T1 sequence (P22086 whole entry): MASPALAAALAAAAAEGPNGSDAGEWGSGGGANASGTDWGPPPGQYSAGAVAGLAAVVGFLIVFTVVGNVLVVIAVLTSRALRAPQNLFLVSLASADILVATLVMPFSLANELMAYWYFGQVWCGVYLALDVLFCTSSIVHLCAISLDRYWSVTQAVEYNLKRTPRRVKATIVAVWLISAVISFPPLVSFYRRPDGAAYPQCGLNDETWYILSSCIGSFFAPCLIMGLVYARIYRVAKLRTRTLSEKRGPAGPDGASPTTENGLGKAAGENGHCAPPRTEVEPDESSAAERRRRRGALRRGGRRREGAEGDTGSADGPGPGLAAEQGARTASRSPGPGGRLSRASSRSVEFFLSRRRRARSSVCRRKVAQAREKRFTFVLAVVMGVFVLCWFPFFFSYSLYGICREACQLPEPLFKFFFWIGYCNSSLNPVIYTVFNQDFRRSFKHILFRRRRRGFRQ
T1 sequence (P19328 whole entry): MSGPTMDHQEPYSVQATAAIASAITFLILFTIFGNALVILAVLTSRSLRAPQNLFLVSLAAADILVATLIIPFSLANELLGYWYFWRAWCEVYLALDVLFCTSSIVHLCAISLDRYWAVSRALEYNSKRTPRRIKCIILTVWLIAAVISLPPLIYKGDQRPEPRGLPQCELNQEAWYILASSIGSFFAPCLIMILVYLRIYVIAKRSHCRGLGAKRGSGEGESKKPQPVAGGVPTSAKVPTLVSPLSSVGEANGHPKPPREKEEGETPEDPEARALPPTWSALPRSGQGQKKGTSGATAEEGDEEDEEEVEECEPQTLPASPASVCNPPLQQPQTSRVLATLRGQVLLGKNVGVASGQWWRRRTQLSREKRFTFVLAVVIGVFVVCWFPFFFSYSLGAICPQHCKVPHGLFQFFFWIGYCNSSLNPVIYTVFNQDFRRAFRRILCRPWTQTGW
T1 sequence (P22909 whole entry): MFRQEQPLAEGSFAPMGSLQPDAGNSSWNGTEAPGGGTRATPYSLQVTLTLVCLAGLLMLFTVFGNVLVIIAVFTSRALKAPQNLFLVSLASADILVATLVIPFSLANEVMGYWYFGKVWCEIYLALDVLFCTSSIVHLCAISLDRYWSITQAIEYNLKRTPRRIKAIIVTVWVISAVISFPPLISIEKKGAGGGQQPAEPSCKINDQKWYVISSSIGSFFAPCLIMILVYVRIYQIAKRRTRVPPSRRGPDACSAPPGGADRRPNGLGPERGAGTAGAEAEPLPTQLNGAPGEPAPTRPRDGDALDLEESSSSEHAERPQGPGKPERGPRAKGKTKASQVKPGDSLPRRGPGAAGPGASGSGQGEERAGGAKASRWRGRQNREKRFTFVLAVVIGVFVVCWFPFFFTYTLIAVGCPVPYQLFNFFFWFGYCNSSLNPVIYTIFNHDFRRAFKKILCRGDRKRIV
How it was run: (§1)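 Cortex from male Sprague-Dawley rats, homogenized and washed three times by centrifugation (50000g) in 50 mM Tris·HCl pH 7.7. Incubated with 4.0 nM (final) [3H]clonidine for 30 min at 25 °C. Bound ligand collected by rapid filtration and counted. Nonspecific binding defined with 2 µM phentolamine. Quadruplicates at 5 inhibitor concentrations over a 16-fold range.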

[2] = molecular target: T2, Phenylethanolamine N-methyltransferase (Bos taurus, UniProt P10938); test: Inhibition of Phenylethanolamine N-methyl-transferase (PNMT)
T2 sequence (P10938 whole entry): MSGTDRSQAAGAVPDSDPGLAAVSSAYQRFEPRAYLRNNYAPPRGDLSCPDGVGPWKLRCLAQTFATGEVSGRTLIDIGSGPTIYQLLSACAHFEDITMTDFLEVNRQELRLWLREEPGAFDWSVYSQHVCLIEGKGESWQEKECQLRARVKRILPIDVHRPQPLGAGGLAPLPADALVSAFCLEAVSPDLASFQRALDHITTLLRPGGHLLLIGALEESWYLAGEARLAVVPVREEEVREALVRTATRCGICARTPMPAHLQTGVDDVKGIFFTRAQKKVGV
How it was run: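 Bovine adrenal PNMT, purified through isoelectric precipitation. Radiochemical assay in phosphate buffer pH 8.0 with unlabeled AdoMet plus [methyl-3H]AdoMet, with phenylethanolamine as the variable substrate. Incubated 30 min at 37 °C, then quenched with borate pH 10.0. Product extracted into toluene–isoamyl alcohol (7:3) and scintillation counted. Duplicates at three inhibitor concentrations over a 5-fold range. Ki from hyperbolic fit; mode checked by 1/V vs 1/S plots.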

[3] = Selectivity was expressed as the ratio is Ki of alpha 2-Adrenoceptor to tht of PNMT
[4] = Dissociation constant was determined; assay type: physicochemical
[5] = molecular target: T1, Adrenergic receptor alpha-2; test: Inhibition of [3H]clonidine binding to Alpha-2 adrenergic receptor; assay type: protein assay; how it was run: as §1
[6] = Selectivity was expressed as the ratio is Ki of alpha 2-Adrenoceptor to that of PNMT

Row | SMILES | Ki [1] [µM] | Ki [2] [µM] | Selectivity ratio [3] | pKa [4] | Ki [5] [µM] | Selectivity ratio [6]
1 | Clc1ccc2c(c1Cl)CNCC2 | […] | 0.2 |  |  |  | 
2 | O=S(=O)(Nc1ccc(Cl)cc1)c1ccc2c(c1)CNCC2 |  | 2.6 | 2.4 | 7.8 | 6.3 | 
4 | COc1ccc2c(CN)cccc2c1 |  | 15 | 0.31 |  | 4.6 | 
5 | Oc1ccc2c3c(ccc2c1)CCNC3 |  | 0.98 | 0.08 | 10 | 0.078 | 
6 | NCc1cccc2cc(O)ccc12 |  | 8.4 | 0.25 | 10 | 2.1 | 
7 | COc1ccc2c3c(ccc2c1)CCNC3 |  | 1.4 | 0.6 |  | 0.84 | 
8 | Oc1ccc2c(c1)CNCC2 |  |  |  | 10 | 2.2 | 0.85
9 | CS(=O)(=O)N(c1ccc2c(c1)CNCC2)S(C)(=O)=O |  | 4500 | 0.042 |  | 190 | 
10 | CS(=O)(=O)Nc1ccc2c(c1)CNCC2 |  | 48 | 0.23 | 9 | 11 | 
11 | NCc1cccc2ccccc12 |  | 4.7 | 0.34 |  | 1.6 | 
12 | CS(=O)(=O)NCc1ccc2c(c1)CNCC2 |  | 330 | 0.055 | 11.9 | 18 | 
13 | CNS(=O)(=O)c1ccc2c(c1)CNCC2 |  | 4.6 | 28 | 11.4 | 130 | 
